“And” between values parts separate entries of the source, which are not always exact repeats. Equal values may be shown once. Each block holds one molecule with its values, some of them ahead of it.
What was measured:
[1] = biological target: T1, Hexokinase-2 (Rattus norvegicus) (UniProt P27881); assay: Time dependent inhibition of hexokinase 2 activity after 6 h, at 5 mM compound
T1 sequence (whole entry): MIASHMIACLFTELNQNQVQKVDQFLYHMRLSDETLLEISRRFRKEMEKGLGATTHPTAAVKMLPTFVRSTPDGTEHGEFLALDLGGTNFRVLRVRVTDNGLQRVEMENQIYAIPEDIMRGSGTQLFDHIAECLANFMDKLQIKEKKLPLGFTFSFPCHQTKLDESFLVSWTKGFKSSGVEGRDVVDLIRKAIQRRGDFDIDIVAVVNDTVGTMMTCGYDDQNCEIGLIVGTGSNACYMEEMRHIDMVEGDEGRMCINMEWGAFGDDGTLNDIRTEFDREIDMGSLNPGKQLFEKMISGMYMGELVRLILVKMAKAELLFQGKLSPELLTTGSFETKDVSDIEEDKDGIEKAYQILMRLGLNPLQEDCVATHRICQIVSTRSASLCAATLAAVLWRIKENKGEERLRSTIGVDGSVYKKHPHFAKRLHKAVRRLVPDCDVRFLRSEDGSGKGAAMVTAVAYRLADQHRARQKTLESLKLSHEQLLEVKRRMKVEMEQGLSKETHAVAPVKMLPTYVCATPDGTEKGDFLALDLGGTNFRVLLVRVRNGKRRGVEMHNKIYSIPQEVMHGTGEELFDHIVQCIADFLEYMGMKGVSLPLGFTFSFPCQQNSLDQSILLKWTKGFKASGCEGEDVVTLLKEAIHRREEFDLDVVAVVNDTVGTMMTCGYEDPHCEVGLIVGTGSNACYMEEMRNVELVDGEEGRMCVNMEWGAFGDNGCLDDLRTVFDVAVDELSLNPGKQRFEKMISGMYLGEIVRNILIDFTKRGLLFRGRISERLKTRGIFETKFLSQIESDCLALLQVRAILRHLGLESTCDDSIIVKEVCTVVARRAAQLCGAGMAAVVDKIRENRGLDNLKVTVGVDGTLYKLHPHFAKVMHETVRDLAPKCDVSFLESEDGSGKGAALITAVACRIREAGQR

[2] = biological target: T2, Hexokinase-1 (Rattus norvegicus) (UniProt P05708); assay: Time dependent inhibition of Hexokinase type I activity after 6 h, at 22 degrees celsius, at 5 mM compound
T2 sequence (whole entry): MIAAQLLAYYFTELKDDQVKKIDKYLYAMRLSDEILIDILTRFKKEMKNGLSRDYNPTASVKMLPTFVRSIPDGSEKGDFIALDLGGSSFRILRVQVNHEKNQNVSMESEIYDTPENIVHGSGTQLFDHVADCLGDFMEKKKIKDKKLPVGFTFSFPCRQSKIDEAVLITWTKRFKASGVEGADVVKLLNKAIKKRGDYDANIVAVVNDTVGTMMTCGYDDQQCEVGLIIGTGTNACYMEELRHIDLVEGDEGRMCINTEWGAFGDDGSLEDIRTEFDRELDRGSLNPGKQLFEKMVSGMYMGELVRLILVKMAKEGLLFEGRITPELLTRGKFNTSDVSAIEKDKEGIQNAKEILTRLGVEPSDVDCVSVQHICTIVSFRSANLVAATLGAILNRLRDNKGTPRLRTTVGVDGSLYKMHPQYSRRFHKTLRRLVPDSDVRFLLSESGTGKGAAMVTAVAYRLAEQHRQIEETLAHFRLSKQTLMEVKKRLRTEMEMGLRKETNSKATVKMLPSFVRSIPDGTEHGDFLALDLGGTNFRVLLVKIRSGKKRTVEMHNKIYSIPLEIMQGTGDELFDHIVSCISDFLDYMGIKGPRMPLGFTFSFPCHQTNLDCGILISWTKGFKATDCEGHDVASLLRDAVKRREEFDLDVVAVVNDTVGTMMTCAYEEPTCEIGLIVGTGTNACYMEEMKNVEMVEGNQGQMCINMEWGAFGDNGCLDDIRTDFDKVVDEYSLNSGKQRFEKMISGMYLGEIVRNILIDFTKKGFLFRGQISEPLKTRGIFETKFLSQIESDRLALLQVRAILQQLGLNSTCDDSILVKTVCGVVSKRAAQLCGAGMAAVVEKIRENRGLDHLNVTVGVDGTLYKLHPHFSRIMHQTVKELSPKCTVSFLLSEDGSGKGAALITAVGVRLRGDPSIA

Rattus norvegicus = species on record: Rattus norvegicus; assay: Compound was tested for the affinity to Rat pyruvate kinase relative to the normal substrate. Affinity is expressed as KM (ATP or ADP)/ Ki of inhibitor.; format: functional
[3] = biological target: T2, Hexokinase-1 (Rattus norvegicus); assay: Substrate activity for rat hexokinase I as 1:1 Mg complex at 5.0 mM
Outline: (§1)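 Hexokinase activity read at 22 °C as A340 change, coupled to glucose-6-phosphate dehydrogenase, in 0.05 M Tris-HCl pH 7.6 with 6.6 mM MgCl2, 10 mM α-D-glucose and 0.93 mM NADP. Donor was 5.0 mM MgATP derivative (1:1 Mg complex) in place of ATP. Yeast HK was isoelectric-focused. Rat HK I and III came from electrofocused liver extract, HK II from dialysed muscle extract.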

[4] = biological target: Thymidine kinase (Escherichia coli) (UniProt P23331); assay: Compound was tested for the initial inhibition of thymidine kinase by 1.4 mM compound in the presence of 5.7 mM ATP in Escherichia coli
Thymidine kinase (Escherichia coli), sequence (P23331 whole entry, looked up): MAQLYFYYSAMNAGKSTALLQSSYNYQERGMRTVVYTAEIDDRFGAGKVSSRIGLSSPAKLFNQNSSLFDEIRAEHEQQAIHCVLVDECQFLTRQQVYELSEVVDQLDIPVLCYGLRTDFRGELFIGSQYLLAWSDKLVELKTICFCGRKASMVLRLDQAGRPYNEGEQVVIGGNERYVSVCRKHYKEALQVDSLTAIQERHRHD

Saccharomyces cerevisiae [5] = assay: Time dependent inhibition of hexokinase activity after 6 hr, at 22 degrees celsius, with 5 mM ATP derivative in yeast.
[6] = biological target: T3, Hexokinase-3 (Rattus norvegicus) (UniProt P27926); assay: Time dependent inhibition of Hexokinase type III activity after 6 h, at 22 degrees celsius, at 5 mM
T3 sequence (whole entry): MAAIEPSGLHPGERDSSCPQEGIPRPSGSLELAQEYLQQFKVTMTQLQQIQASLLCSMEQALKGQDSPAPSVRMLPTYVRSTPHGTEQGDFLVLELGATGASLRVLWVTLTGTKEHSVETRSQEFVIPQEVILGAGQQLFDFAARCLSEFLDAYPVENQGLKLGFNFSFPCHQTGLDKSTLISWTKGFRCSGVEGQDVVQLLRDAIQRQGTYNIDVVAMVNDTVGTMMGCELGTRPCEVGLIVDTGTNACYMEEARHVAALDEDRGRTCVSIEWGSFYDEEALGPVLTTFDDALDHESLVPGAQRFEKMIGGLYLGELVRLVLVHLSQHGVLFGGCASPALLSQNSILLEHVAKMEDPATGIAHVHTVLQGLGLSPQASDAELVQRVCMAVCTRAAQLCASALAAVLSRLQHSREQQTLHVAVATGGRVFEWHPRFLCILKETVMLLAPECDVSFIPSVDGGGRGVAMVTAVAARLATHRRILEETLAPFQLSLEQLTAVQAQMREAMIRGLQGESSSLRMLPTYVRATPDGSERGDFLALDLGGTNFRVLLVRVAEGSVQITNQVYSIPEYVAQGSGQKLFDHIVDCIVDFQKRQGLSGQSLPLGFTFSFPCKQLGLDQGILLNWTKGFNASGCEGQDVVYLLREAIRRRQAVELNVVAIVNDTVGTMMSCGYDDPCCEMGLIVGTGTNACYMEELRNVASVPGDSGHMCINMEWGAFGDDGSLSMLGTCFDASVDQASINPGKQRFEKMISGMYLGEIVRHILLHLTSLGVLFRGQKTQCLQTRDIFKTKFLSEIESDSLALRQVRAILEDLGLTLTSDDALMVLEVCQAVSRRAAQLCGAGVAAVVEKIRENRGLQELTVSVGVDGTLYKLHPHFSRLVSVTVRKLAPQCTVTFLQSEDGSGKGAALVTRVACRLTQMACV

[7] = biological target: T3, Hexokinase-3 (Rattus norvegicus); assay: Substrate activity for rat hexokinase III as 1:1 Mg complex at 5.0 mM
Outline: as §1

[8] = biological target: T1, Hexokinase-2 (Rattus norvegicus); assay: Substrate activity against Rat hexokinase II as 1:1 Mg complex at 5.0 mM
Outline: as §1

[9] = biological target: Thymidine kinase (Escherichia coli) (UniProt P23331); assay: Compound was tested for the lose of thymidine kinase activity after 6 hr, at 0 degrees celsius, with 10 mM ATP derivative. values were expressed in percent
[10] = (§2) Extent of inactivation caused by the compound was reported.; format: functional
Saccharomyces cerevisiae [11] = assay: Substrate activity against yeast hexokinase as 1:1 Mg complexes at 5.0 mM
Outline: as §1

[12] = Compound was tested for substrate constants with rat hexokinase. Maximal velocity Vmax was reported
Outline: (§3)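 Hexokinase KM and Vmax taken from linear double-reciprocal plots of initial velocity vs. nucleotide level. Assays at 22 °C, coupled to glucose-6-phosphate dehydrogenase (A340), in 0.05 M Tris-HCl pH 7.6 with 6.6 mM MgCl2, 10 mM glucose and 0.93 mM NADP. Yeast HK was isoelectric-focused. Rat HK I and III came from liver, HK II from muscle (male Sprague-Dawley).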

[13] = Substrate concentration for half maximal velocity was reported for rat hexokinase II
Outline: (§4)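 Coupled glucose-6-phosphate dehydrogenase/NADP assay: A340 rate at 22 °C in 0.05 M Tris-HCl pH 7.6 with 6.6 mM MgCl2, 10 mM α-D-glucose and 0.93 mM NADP, nucleotide varied. KM was taken from linear double-reciprocal plots. Rat HK I and III came from electrofocused, dialysed liver extract, HK II from dialysed muscle extract, and yeast HK was isoelectric-focused.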

[14] = Substrate concentration for half maximal velocity was reported for rat hexokinase I
Outline: as §4

[15] = Substrate concentration for half maximal velocity was reported for yeast hexokinase
Outline: as §4

[16] = Substrate concentration for half maximal velocity was reported for rat hexokinase III
Outline: as §4

[17] = Compound was tested for substrate constants with yeast hexokinase. Maximal velocity Vmax was reported
Outline: as §3

[18] = Tested for the velocity of 2.8 mM compound relative to that of 2.8 mM MgATP in the assay
Outline: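 E. coli TK substrate test. 0.5 h after adding inhibitor, the mixture was diluted to 2.8 mM derivative in thymidine assay medium without ATP and with 1.42 mM MnCl2. Incubated 15 min at 37 °C, in the linear range. [14C]TMP formed was compared with that from 2.8 mM ATP under the same conditions.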

[19] = as §2
[20] = Compound was tested for the affinity relative to the normal substrate. Affinity is expressed as KM (ATP or ADP)/ Ki of inhibitor.

- inhibition [1]: 41%
- inhibition [2]: 35%
- Relative velocity [3]: 1.79
- inhibition [4]: 19%
- inhibition (Saccharomyces cerevisiae [5]): 30%
- inhibition [6]: 47%
- Relative velocity [7]: 2.81
- Relative velocity [8]: 1.26
- inhibition [9]: 0%
- Relative velocity (Saccharomyces cerevisiae [11]): 1.82
SMILES: O=C(CI)NCCCCCCCCNc1ncnc2c1ncn2[C@@H]1O[C@H](COP(=O)(O)OP(=O)(O)OP(=O)(O)O)[C@@H](O)[C@H]1O
- Relative affinity (Rattus norvegicus): 0.011
- Inactivation [10]: > 90%

- Vmax [12]: 45% and 35% and 23%
- Km [13]: 270 µM
- Km [14]: 180 µM
- Km [15]: 320 µM
- Km [16]: 100 µM
- Vmax [17]: 75%
SMILES: CN(CCCN(C)C(=O)CCCCNc1ncnc2c1ncn2[C@@H]1O[C@H](COP(=O)(O)OP(=O)(O)OP(=O)(O)O)[C@@H](O)[C@H]1O)C(=O)CCCCNC(=O)OCc1ccccc1

- inhibition [1]: 0%
- inhibition [2]: 0%
- Velocity [18]: > 13%
- Relative inactivation [19]: > 80
- inhibition [4]: 11%
- inhibition [6]: 0%
- inhibition [9]: 53%
- Relative affinity [20]: 0.56
SMILES: CN(CCCCN(C)c1ncnc2c1ncn2[C@@H]1O[C@H](COP(=O)(O)OP(=O)(O)OP(=O)(O)O)[C@@H](O)[C@H]1O)C(=O)CCCCCNC(=O)CI

Source: ChEMBL document CHEMBL1122206, “Use of adenine nucleotide derivatives to assess the potential of exo-active-site-directed reagents as species- or isozyme-specific enzyme inactivators. 5. Interactions of adenosine 5'-triphosphate derivatives with rat pyruvate kinases, Escherichia coli thymidine kinase, and yeast and rat …” (1982)
